Cneo AK release: Cryptococcus neoformans lysis via adenylate kinase release; C. neoformans lysis, adenylate kinase release luminescence, 4 h; normalised: neutral wells 0, clomiphene wells 100; lysis activity, % at 15 µM; 360,000 tested, 0.2% active; AID 651654;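 active = mean lysis activity across replicates of at least 80%, whatever share of replicates individually reach that level; inactive = mean lysis activity below 80%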
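Schedule: static 4 h at 37 °C with compound, 1 h detection; system: C. neoformans cells; benchmarks: Clomiphene as positive control; buffer or medium: fresh YPD medium; measure: luminescence rise reflecting yeast cell lysis; measured by: luminescent adenylate kinase detection reagent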
F508del corr: CFTR F508del correction in bronchial cells | activity (quench increase), % at 7.58 µM | 350,000 tested, 0.36% active | AID 720511 | CFBE cells, YFP halide quenching; stimulated with forskolin plus potentiator P3; % fluorescence drop versus neutral controls;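 active = mean added fluorescence quench of at least 8% versus neutral control, with both replicates also reaching 8%; inconclusive = only one of the mean or replicate conditions met; inactive = mean below 8% and not both replicates reaching 8%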;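 also: cells transiently co-express mutant CFTR-F508del with the halide-sensitive YFP; corrector assay measuring rescue of mutant channel to the surface after 24 h compound exposure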
PGC1a acetyl inh: PGC1a acetylation modulation, inhibitor mode. U2OS PGC1a acetylation, AlphaScreen anti-acetyl-lysine; with virally co-expressed GCN5 acetyltransferase. inhibition, % at 15.6 µM. 350,000 tested, 0.17% active. AID 651687;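 active = every replicate shows inhibition of at least 40%; inconclusive = mean inhibition at least 40% but some replicate below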;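 also: 0% = neutral control wells and 100% = positive control wells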
FN deposition inh: fibronectin deposition inhibition; AH1F fibroblasts, Alexa488-fibronectin deposition fluorescence, overnight; inhibition, % at 12.6 µM; 350,000 tested, 0.086% active; AID 743247;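 active = mean inhibition across replicates of 30% or more, regardless of how many single replicates reach that level; inconclusive = mean under 30% yet at least half of replicates reach 30%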;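 also: positive control wells lacked labelled fibronectin entirely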
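Schedule: 1 h cell adhesion before compound, then overnight fibronectin incubation; test system: AH1F fibroblast monolayer depositing Alexa488-labelled fibronectin into matrix; quantity: 10000 AH1F cells per well; probe or stimulus: fluorescent fibronectin at 24 nM final; signal: fluorescence, ex 485 nm, em 525 nm; evaluation: percent inhibition as loss of matrix-bound fibronectin fluorescence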
XiGFP reactiv: activators of X-chromosome reactivation in mouse fibroblasts. XiGFP mouse fibroblasts, % GFP-positive cells imaging, 3 d; cells co-treated with 5-aza-dC sensitizer; scaled so ellipticine positive control = 100%. activation, % at 7.58 µM. 360,000 tested, 0.055% active;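 active = mean normalized replicate activation at least 10% and every replicate at or above 10%; inconclusive = only one of the two criteria met; inactive = mean below 10% and not all replicates reach 10%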;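 also: 0% = median of on-plate neutral control wells and 100% = ellipticine 6 µM median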
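System: 68-5-11 XiGFP fibroblast line | Buffer or medium: DMEM containing 5-aza-dC | Compound: Single point | Times: Compounds 3 days, fix/stain 15 min at room temperature | Benchmarks: Positive control ellipticine, 6 µM final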
DENV2 CPE: protects cells from dengue virus 2 cytopathic effect; DENV2-infected cells, cytopathic effect rescue, plate reader; CPE inhibition, % at 9.99 µM; 350,000 tested, 1.7% active; AID 651640; in the data active = CPE inhibition above about 20%, passing the limit was not always enough; inconclusive = no clear call, values can overlap the other calls; tested in BHK-21 cells;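 also: 0% = median of neutral control wells and 100% = median of positive control wells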
Active calls of the source: *; ! = not active in a repeat. The list is not random: actives were taken first. Their share in the collection is about 1.9%.

`COc1ccc(CCNC(=O)CSC2=NS(=O)(=O)c3cc(F)ccc3N2)cc1OC` gave Cneo AK release -1, PGC1a acetyl inh -9, FN deposition inh -10, XiGFP reactiv 0 and DENV2 CPE -7.
Screening CC=Cc1ccc2n(c1=O)C[C@H]1[C@H](CO)[C@@H](C(=O)N(C)C)N(Cc3cccc(F)c3)[C@@H]21 (mixture of isomers) returned Cneo AK release -2, XiGFP reactiv 0 and DENV2 CPE 56*.
`CO[C@@H]1CN(C)C(=O)c2cc(NS(C)(=O)=O)ccc2OC[C@H](C)N(C(=O)CN(C)C)C[C@@H]1C` gave Cneo AK release -6, F508del corr -1, PGC1a acetyl inh 13, FN deposition inh 14, XiGFP reactiv 0 and DENV2 CPE 76*.
`C=CC[C@H](CC(=O)NCCO)C(=O)N[C@@H](C)COC(=O)[C@H](CC=C)CC(=O)OC(C)(C)C` gave Cneo AK release 2, F508del corr 1, PGC1a acetyl inh 2, FN deposition inh 0, XiGFP reactiv 0 and DENV2 CPE -2.
COCC#Cc1cnc2c(c1)C(=O)N([C@H](C)CO)C[C@H](C)[C@H](CN(C)S(=O)(=O)c1cn(C)cn1)O2 was read as Cneo AK release -3, F508del corr 2, PGC1a acetyl inh 3, FN deposition inh 4, XiGFP reactiv -1 and DENV2 CPE 2.
Screening COc1ccccc1N=C1NC(=O)/C(=C/c2ccc(N(C)C)cc2)S1 returned Cneo AK release -3, F508del corr 15*, PGC1a acetyl inh -55, FN deposition inh -3, XiGFP reactiv 0 and DENV2 CPE 0.
For O=C(CN1CCOCC1)NCC[C@H]1CC[C@@H](NC(=O)Nc2ccc(C(F)(F)F)cc2)[C@H](CO)O1 the results were Cneo AK release 0, F508del corr -1, PGC1a acetyl inh -3, FN deposition inh -8, XiGFP reactiv 0 and DENV2 CPE 7.
`O=C(Nc1ccc(F)cc1)Nc1ccc2c(c1)[C@H]1C[C@H](CC(=O)N3CCCCC3)O[C@@H](CO)[C@H]1O2` gave Cneo AK release 1, F508del corr 1, PGC1a acetyl inh -1, FN deposition inh -6, XiGFP reactiv 0 and DENV2 CPE 21*.
O=C(C[C@H]1C=C[C@@H](NC(=O)c2ccncc2)[C@@H](CO)O1)Nc1ccccc1 was read as F508del corr -1, PGC1a acetyl inh -3, FN deposition inh -5, XiGFP reactiv 0 and DENV2 CPE -4.
CN1c2ccc(-c3ccccc3)cc2[C@@H]2[C@@H](CCN2C(=O)CN2CCOCC2)[C@@H]1CO was read as Cneo AK release 5, F508del corr -3, PGC1a acetyl inh -8, FN deposition inh 30*, XiGFP reactiv 0 and DENV2 CPE inconclusive.
Screening COc1ccc(C#Cc2ccc([C@@H]3[C@H](CO)N4C(=O)CN(C(=O)c5ccc(F)cc5)C[C@@H]34)cc2)cc1 returned F508del corr 3, PGC1a acetyl inh 2, FN deposition inh -4, XiGFP reactiv 0 and DENV2 CPE -3.
For O=C(NCC1CC1)c1ccc2c3n(nc2c1)-c1ccccc1CO3 the results were Cneo AK release -7, F508del corr 0, PGC1a acetyl inh 2, FN deposition inh 1, XiGFP reactiv 0 and DENV2 CPE 3.
COc1ccc(CCN2CC(C(=O)NCCc3cn[nH]c3)CCC2=O)cc1 (configuration not stated) was read as Cneo AK release -6, F508del corr 1, FN deposition inh 1, XiGFP reactiv 0 and DENV2 CPE 88*.
O=S(=O)(c1ccccc1F)N1CC[C@@H]2[C@H]1c1cc(-c3cccc(F)c3)ccc1N[C@@H]2CO was read as Cneo AK release -2, F508del corr 1, PGC1a acetyl inh -17, FN deposition inh 64* and XiGFP reactiv 0.
Screening C[C@H](CO)N1C[C@H](C)[C@@H](CN(C)CC2CCCCC2)Oc2c(NS(=O)(=O)c3ccc(Cl)cc3)cccc2C1=O returned Cneo AK release 50, F508del corr 1, FN deposition inh 5, XiGFP reactiv -1 and DENV2 CPE 3.
For C[C@H](CO)N1C[C@H](C)[C@H](CN(C)C(=O)CN(C)C)Oc2cc(C#Cc3ccccc3)ccc2S1(=O)=O the results were Cneo AK release 8, F508del corr 4, PGC1a acetyl inh -22, FN deposition inh 15, XiGFP reactiv 0 and DENV2 CPE 5.
Screening O=C(c1cccc([N+](=O)[O-])c1)c1cc2ccccc2o1 returned F508del corr 1, FN deposition inh -3, XiGFP reactiv 0 and DENV2 CPE 46*.
`O=C(NC1CCCCC1)N1CC2(C1)[C@H](c1ccccc1)[C@@H](CO)N2CC1CC1` gave F508del corr -4, PGC1a acetyl inh -1, FN deposition inh -10, XiGFP reactiv 0 and DENV2 CPE 2.
CN1CCN(C(=O)C[C@@H]2C[C@H]3c4cc(NC(=O)NC5CCCCC5)ccc4O[C@H]3[C@@H](CO)O2)CC1 was read as Cneo AK release 5, F508del corr 1, PGC1a acetyl inh 5, FN deposition inh 6, XiGFP reactiv 0 and DENV2 CPE 7.
C[C@H](CCC(=O)O)[C@H]1CC[C@H]2[C@@H]3CC[C@@H]4C[C@H](O)CC[C@]4(C)[C@H]3C[C@H](O)[C@]12C was read as Cneo AK release 1, F508del corr -13, PGC1a acetyl inh 9, FN deposition inh -4, XiGFP reactiv 0 and DENV2 CPE 30*!.
For COc1ccc(C2c3ccc4ccccc4c3Oc3ncn(CCN4CCOCC4)c(=N)c32)cc1OC (configuration not stated) the results were F508del corr 0, FN deposition inh 30*, XiGFP reactiv 0 and DENV2 CPE -6.
For Cc1cc(OCC(=O)NC(Cc2ccc(Cl)cc2)C(=O)O)c2c(C)c(C)c(=O)oc2c1 (configuration not stated) the results were Cneo AK release -3, F508del corr 2, PGC1a acetyl inh -4 and DENV2 CPE 92*.
C[C@@H]1CN([C@H](C)CO)C(=O)Cc2cc(NC(=O)CCCCCC(=O)Nc3ccccc3N)ccc2O[C@@H]1CN(C)Cc1ccc(Cl)c(Cl)c1 was read as Cneo AK release 0, F508del corr -1, PGC1a acetyl inh 3, XiGFP reactiv 0 and DENV2 CPE 84*.
O=C(CN1CCOCC1)N1CCCCN2[C@H](CO)[C@@H](c3ccc(-c4ccccc4)cc3)[C@@H]2C1 was read as Cneo AK release -5, F508del corr -1, PGC1a acetyl inh 4, XiGFP reactiv 0 and DENV2 CPE 13.

Bioassay records (PubChem)
